Reference: ChEMBL document CHEMBL5620402, “Development of submicromolar 17β-HSD10 inhibitors and their in vitro and in vivo evaluation” (Eur J Med Chem, 2023)

Key:
[1] = PBS buffer - Octanol distribution coefficient, logD of the compound at pH 7.4 by UHPLC-DAD-MS analysis; assay type: physicochemical
Summary of the method: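 Compound (0.25 mg) was put into 500 μL of a 1:1 water–octanol (logP) or PBS pH 7.4–octanol (logD) mixture. Samples were shaken 30 min and centrifuged 10 min at 10,000 rcf. Each phase was quantified by UHPLC-DAD-MS against calibration lines.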

[2] = Dissociation constant, pKa of compound using buffers of given pH (range from 3.0 to 11.5) by UV-VIS spectrophotometry; assay type: physicochemical
Summary of the method: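 Compound (10 μL of 1 mg/mL) was put into 490 μL of buffers spanning pH 3.0–11.5 in 0.5-unit steps. UV spectra were scanned at 200–400 nm and 20 °C. pKa was fitted from the sigmoidal absorbance of the dissociated form versus pH.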

[3] = Aqueous solubility, logS of the compound at pH 7.4 phosphate buffer by nephelometry assay; assay type: physicochemical
Summary of the method: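 Nephelometry of compound suspensions in phosphate buffer pH 7.4. Stock was 160 μg/mL, sonicated and auto-diluted over 0–160 μg/mL, with higher stocks (640 μg/mL, 2.54 mg/mL) used if needed. Wells were shaken 30 s and laser-scanned. Solubility was derived by segmental linear regression.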

[4] = target: T1, 3-hydroxyacyl-CoA dehydrogenase type-2 (Homo sapiens) (UniProt Q99714); assay: Inhibition of recombinant 17beta-HSD10 (unknown origin) expressed in Escherichia coli BL21 (DE3) assessed as residual activity at 10 uM using acetoacetyl-CoA as substrate by SAAC method relative to control
T1 sequence (whole entry): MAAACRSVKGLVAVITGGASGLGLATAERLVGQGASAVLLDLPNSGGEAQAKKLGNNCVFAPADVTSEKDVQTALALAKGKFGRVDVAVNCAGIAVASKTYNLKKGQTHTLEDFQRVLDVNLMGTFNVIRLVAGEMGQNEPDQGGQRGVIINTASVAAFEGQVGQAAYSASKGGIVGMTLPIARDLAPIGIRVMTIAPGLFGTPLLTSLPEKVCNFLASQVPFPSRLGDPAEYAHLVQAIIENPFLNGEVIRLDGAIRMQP
Summary of the method: (§1)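 Recombinant 17β-HSD10 from E. coli BL21(DE3), 0.15 μg, was mixed with 320 μmol/L NADH in Tris-HCl pH 7.4 assay buffer. It was preincubated 5 min at 37 °C with 1 or 10 μM inhibitor or vehicle, then 320 μmol/L acetoacetyl-CoA was added. A340 was followed for 5 min. Residual activity is % of control, triplicate mean ± SD, with t-test versus control.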

[5] = Partition coefficient between Water and Octanol, logP of the compound by UHPLC-DAD-MS analysis; settings: pH 7.4
[6] = target: T1, 3-hydroxyacyl-CoA dehydrogenase type-2 (Homo sapiens); assay: Inhibition of recombinant 17beta-HSD10 (unknown origin) expressed in Escherichia coli BL21 (DE3) assessed as residual activity at 1 uM using acetoacetyl-CoA as substrate by SAAC method relative to control; summary of the method: as §1
[7] = target: T2, 3-hydroxyacyl-CoA dehydrogenase type-2 (Homo sapiens, UniProt Q99714); assay: Inhibition of human recombinant 17beta-HSD10 expressed in bacterial expression system assessed as decrease in NADH using acetoacetyl-CoA as substrate
T2 sequence (Q99714 whole entry): T1 sequence (whole entry)
Summary of the method: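 Recombinant 17β-HSD10 from E. coli BL21(DE3), 0.15 μg, was mixed with 320 μmol/L NADH in 10 mM Tris-HCl pH 7.4 buffer (150 mM NaCl, 1 mM DTT, 0.001% Tween 20, 0.01% BSA). It was preincubated 5 min at 37 °C with inhibitor, then 320 μmol/L acetoacetyl-CoA was added. A340 was followed for 5 min. IC50 came from non-linear regression of ≥3 independent runs in triplicate; Ki was calculated from IC50 per Cer et al.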

With `COc1ccc2nc(/N=C/c3ccc(O)c(Cl)c3)sc2c1` the logD [1] was 3.95, the pKa [2] was 11.6 and the logS0 [3] was -4.73. For the same molecule, the Activity [4] was 76.6% and the logP [5] was 3.79.

`Oc1ccc(NCc2nc3ccccc3s2)cc1Cl` gave a logD [1] of 3.88, a pKa [2] of 9.07 and a logS0 [3] of -4.69. For the same molecule, the Activity [4] was 72.1% and the logP [5] was 3.77.

Work on `CN(C)C(=O)c1ccc2nc(NC(=O)Nc3ccc(O)c(Cl)c3)sc2c1` yielded a logD [1] of 2.95, a pKa [2] of 9.51 and a logS0 [3] of -4.81. The Activity [4] was 31%, the Activity [6] was 70% and the logP [5] was 2.94.

Work on `CCOC(=O)c1ccc2nc(NC(=O)Nc3ccc(O)c(Cl)c3)sc2c1` yielded a logD [1] of 4.64, a pKa [2] of 9.26 and a logS0 [3] of -4.81. The Activity [4] was 58.6% and the logP [5] was 4.58.

With `COc1ccc2nc(NCc3ccc(O)c(Cl)c3)sc2c1` the logD [1] was 4.17, the pKa [2] was 8.4 and the logS0 [3] was -4.73. For the same molecule, the Activity [4] was 33.2%, the Activity [6] was 74.4% and the logP [5] was 4.19.

Work on `COc1ccc2nc(NC(=O)Nc3ccc(O)c([N+](=O)[O-])c3)sc2c1` yielded a logD [1] of 3.44, a pKa [2] of 10.4 and a logS0 [3] of -4.78. It also gave an Activity [4] of 79.4% and a logP [5] of 3.47.

`CS(=O)(=O)c1ccc2nc(NC(=O)Nc3ccc(O)c(Cl)c3)sc2c1` gave an IC50 [7] of 900 nM.

Work on `Oc1ccc(/N=C/c2nc3ccccc3s2)cc1Cl` yielded a logD [1] of 2.73, a pKa [2] of 9.14 and a logS0 [3] of -4.68. The Activity [4] was 68.7% and the logP [5] was 2.94.

With `Oc1ccc(CNCc2cc3ccccc3[nH]2)cc1Cl` the logD [1] was 2.73, the pKa [2] was 7.6 and the logS0 [3] was -3.39. It also gave an Activity [4] of 73.8% and a logP [5] of 2.84.

`CN(C)c1ccc2nc(NC(=O)Nc3ccc(O)c(Cl)c3)sc2c1` showed a logD [1] of 4.08, a pKa [2] of 4.61 and a logS0 [3] of -4.08. The Activity [4] was 27%, the Activity [6] was 62.7% and the logP [5] was 4.09.

`Oc1ccc(CNCc2nc3ccccc3s2)cc1Cl` gave a logD [1] of 4.04, a pKa [2] of 8.79 and a logS0 [3] of -3.99. The Activity [4] was 54.1% and the logP [5] was 4.03.

`COc1ccc2nc(NC(=O)Nc3ccc(O)c(Br)c3)sc2c1` gave an IC50 [7] of 1300 nM.

`Oc1ccc(CNCc2nc3ccccc3o2)cc1Cl` gave a logD [1] of 3.19, a pKa [2] of 8.74 and a logS0 [3] of -3.38. It also gave an Activity [4] of 67.6% and a logP [5] of 3.14.
